Values after ≈ are worked out from the molar mass of the structure shown.
Key:
[1] = Intrinsic clearance in mouse liver microsome in presence of NADPH-regenerating system incubated over 60 mins by LC-MS analysis; settings: microsomes, 1 h
L6 = assay: Cytotoxicity against rat L6 cells assessed as reduction in cell viability at up to 30 uM; format: cell-based
[2] = Octanol/water partition coefficient, logD of the compound at pH 7.4 by HPLC analysis
[3] = Kinetic solubility of compound at pH 6.5 phosphate buffer by nephelometry; format: physicochemical; settings: read-out: Kinetic_solubility
Androgen receptor = molecular target: T1, Androgen receptor (Homo sapiens, UniProt P10275)
T1 sequence (P10275 whole entry): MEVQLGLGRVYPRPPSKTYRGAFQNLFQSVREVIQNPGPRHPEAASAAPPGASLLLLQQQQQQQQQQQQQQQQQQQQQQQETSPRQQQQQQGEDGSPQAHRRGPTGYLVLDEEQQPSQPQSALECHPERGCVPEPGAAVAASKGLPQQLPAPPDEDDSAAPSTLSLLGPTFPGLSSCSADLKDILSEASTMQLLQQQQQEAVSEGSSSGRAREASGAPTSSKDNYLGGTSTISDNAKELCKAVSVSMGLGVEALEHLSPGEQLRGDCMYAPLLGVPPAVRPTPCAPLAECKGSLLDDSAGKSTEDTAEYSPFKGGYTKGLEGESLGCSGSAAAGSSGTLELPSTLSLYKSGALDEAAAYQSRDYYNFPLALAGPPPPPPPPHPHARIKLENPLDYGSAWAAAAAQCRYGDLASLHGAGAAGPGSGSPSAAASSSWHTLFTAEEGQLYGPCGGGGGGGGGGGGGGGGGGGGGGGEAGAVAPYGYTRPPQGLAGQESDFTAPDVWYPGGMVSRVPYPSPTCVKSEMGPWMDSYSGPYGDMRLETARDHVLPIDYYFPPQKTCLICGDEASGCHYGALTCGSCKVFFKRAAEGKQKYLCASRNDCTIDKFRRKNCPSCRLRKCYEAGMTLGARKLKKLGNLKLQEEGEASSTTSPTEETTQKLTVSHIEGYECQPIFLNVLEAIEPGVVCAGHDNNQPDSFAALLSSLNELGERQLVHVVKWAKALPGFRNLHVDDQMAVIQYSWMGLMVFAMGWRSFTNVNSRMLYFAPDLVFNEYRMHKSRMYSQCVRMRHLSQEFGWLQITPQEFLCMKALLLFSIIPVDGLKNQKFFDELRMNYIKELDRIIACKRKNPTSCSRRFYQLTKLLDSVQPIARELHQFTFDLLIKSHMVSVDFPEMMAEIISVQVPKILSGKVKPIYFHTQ

[4] = Kinetic solubility of the compound in 0.01 M HCl at pH 2 by nephelometry; format: physicochemical; settings: read-out: Kinetic_solubility
[5] = Intrinsic clearance in human liver microsome in presence of NADPH-regenerating system incubated over 60 mins by LC-MS analysis; settings: microsomes, 1 h
Schistosoma mansoni = assay: Antischistosomal activity against Schistosoma mansoni infected in NMRI mouse assessed as reduction in total worm burden at 100 mg/kg, po administered as single dose starting on day 49 post-infection and measured at 28 days post treatment relative to control; format: functional; design: scale not given: the % may be the effect or the level left; settings: time 28 day
How it was run: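 S. mansoni-infected NMRI mice treated on day 49 post-infection with a single oral dose, dissolved or suspended in 7% v/v Tween 80, 3% v/v ethanol (10 mL/kg), five mice per group. Sacrificed and dissected 28 d post-treatment; worms counted to give total worm burden reduction versus untreated controls. Kruskal–Wallis test on medians, treatment versus control.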

Albumin = Albumin (Homo sapiens, UniProt P02768); assay: Protein binding in immobilized human serum albumin by HPLC analysis; format: ADME; settings: isolated protein
Sequence of Albumin (P02768 whole entry): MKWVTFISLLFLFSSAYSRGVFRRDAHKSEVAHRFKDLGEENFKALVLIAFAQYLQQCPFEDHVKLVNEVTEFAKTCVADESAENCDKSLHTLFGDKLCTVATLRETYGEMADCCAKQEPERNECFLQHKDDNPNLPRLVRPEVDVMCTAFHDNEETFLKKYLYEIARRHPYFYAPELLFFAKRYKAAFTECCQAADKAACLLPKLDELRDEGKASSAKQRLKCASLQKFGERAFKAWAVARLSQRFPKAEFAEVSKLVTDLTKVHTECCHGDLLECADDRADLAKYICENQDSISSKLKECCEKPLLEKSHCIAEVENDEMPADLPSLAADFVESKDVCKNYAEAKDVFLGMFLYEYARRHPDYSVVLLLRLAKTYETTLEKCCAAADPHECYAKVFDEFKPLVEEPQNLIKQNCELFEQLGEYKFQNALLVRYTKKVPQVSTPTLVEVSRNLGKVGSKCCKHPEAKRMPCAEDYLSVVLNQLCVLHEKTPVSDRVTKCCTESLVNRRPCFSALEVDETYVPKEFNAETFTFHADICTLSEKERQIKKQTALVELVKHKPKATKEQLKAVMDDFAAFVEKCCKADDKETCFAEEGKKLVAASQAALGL
How it was run: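 Binding estimated from gradient HPLC retention on a human albumin column, correlated against standard compounds of known protein binding.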

[6] = Cmax in male Swiss mouse at 100 mg/kg, po administered via gavage measured upto 48 hrs postdose by LC-MS analysis; format: ADME, organism-based; design: route oral, dose 100 mg/kg, time <=48; settings: in vivo
How it was run: (§1)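 Nonfasted male Swiss outbred mice (25–33 g, 7 per compound, fed ad libitum) were gavaged once at 10 mL/kg. Vehicle was 7% v/v Tween 80, 3% v/v ethanol in water, dosed within 1 h of preparation. Blood was drawn 0.25–48 h postdose (n = 2 per time point) into heparin with stabilizer, and plasma was quantified by LCMS. Noncompartmental analysis.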

[7] = AUC (0 to last) in male Swiss mouse at 100 mg/kg, po administered via gavage measured upto 48 hrs postdose by LC-MS analysis; format: ADME, organism-based; design: route oral, dose 100 mg/kg, time <=48; settings: in vivo
[8] = Tmax in male Swiss mouse at 100 mg/kg, po administered via gavage measured upto 48 hrs postdose by LC-MS analysis; format: ADME, organism-based; settings: in vivo; how it was run: as §1

CC1(C)C(=O)N(c2ccc(F)c(C(F)(F)F)c2)C(=O)N1S(C)(=O)=O
CLH [1]: < 7 µL/min/mg | Activity (L6): Non-Toxic | logD [2]: 3.8 | solubility kinetic [3]: 1.6 µg/mL (≈ 4.34 µM) | IC50 (Androgen receptor): 6.3 µM | solubility kinetic [4]: 1.6 µg/mL (≈ 4.34 µM) | CLH [5]: < 7 µL/min/mg | Activity (Schistosoma mansoni): 19% | PPB (Albumin): 66%

CC1(C)NC(=O)N(c2ccc(C(F)(F)F)nc2)C1=O
CLH [1]: < 7 µL/min/mg | Activity (L6): Non-Toxic | logD [2]: 1.8 | solubility kinetic [3]: > 100 µg/mL | IC50 (Androgen receptor): > 10 µM | solubility kinetic [4]: > 100 µg/mL | CLH [5]: < 7 µL/min/mg | Activity (Schistosoma mansoni): 0% | PPB (Albumin): 18.3%

CC1(C)NC(=O)N(c2ccc(F)c(C(F)F)c2)C1=O
CLH [1]: < 7 µL/min/mg | Activity (L6): Non-Toxic | logD [2]: 2.2 | Cmax [6]: 112 µM | solubility kinetic [3]: > 100 µg/mL | AUClast [7]: 3190 µM·h | IC50 (Androgen receptor): ≥ 10 µM | solubility kinetic [4]: > 100 µg/mL | CLH [5]: < 7 µL/min/mg | Tmax [8]: 3 h | Activity (Schistosoma mansoni): 94% | PPB (Albumin): 20.4%

Cc1ccc(N2C(=O)NC(C)(C)C2=O)cc1C(F)(F)F
CLH [1]: 16 µL/min/mg | Activity (L6): Non-Toxic | logD [2]: 2.8 | solubility kinetic [3]: > 100 µg/mL | IC50 (Androgen receptor): > 10 µM | solubility kinetic [4]: > 100 µg/mL | CLH [5]: < 7 µL/min/mg | Activity (Schistosoma mansoni): 4.8% | PPB (Albumin): 64.8%

CC1(C)NC(=O)N(c2ccnc(C(F)(F)F)c2)C1=O
CLH [1]: < 7 µL/min/mg | Activity (L6): Non-Toxic | logD [2]: 1.9 | Cmax [6]: 155 µM | solubility kinetic [3]: > 100 µg/mL | AUClast [7]: 6480 µM·h | IC50 (Androgen receptor): 4.5 µM | solubility kinetic [4]: > 100 µg/mL | CLH [5]: < 7 µL/min/mg | Tmax [8]: 7 h | Activity (Schistosoma mansoni): 100% | PPB (Albumin): 22.7%

CC1(C)C(=O)N(c2ccc(F)c(C(F)(F)F)c2)C(=O)N1S(=O)(=O)c1ccccc1
CLH [1]: 160 µL/min/mg | Activity (L6): Non-Toxic | logD [2]: 4.6 | solubility kinetic [3]: < 1.6 µg/mL | IC50 (Androgen receptor): 4.3 µM | solubility kinetic [4]: < 1.6 µg/mL | CLH [5]: 210 µL/min/mg | Activity (Schistosoma mansoni): 44% | PPB (Albumin): 96.1%

CC1(C)NC(=O)N(c2ccc(Cl)c(C(F)(F)F)c2)C1=O
CLH [1]: < 7 µL/min/mg | Activity (L6): Non-Toxic | logD [2]: 3 | solubility kinetic [3]: > 100 µg/mL | IC50 (Androgen receptor): 1.3 µM | solubility kinetic [4]: > 100 µg/mL | CLH [5]: < 7 µL/min/mg | Activity (Schistosoma mansoni): 75% | PPB (Albumin): 79.6%

O=C1NC2(CCCC2)C(=O)N1c1ccc(F)c(C(F)(F)F)c1
CLH [1]: 93 µL/min/mg | Activity (L6): Non-Toxic | logD [2]: 3.2 | Cmax [6]: 15 µM | solubility kinetic [3]: 50 µg/mL (≈ 158 µM) | AUClast [7]: 106 µM·h | IC50 (Androgen receptor): 0.99 µM | solubility kinetic [4]: 50 µg/mL (≈ 158 µM) | CLH [5]: 33 µL/min/mg | Tmax [8]: 1 h | Activity (Schistosoma mansoni): 61% | PPB (Albumin): 70.4%

CC1(C)NC(=O)N(c2cnccn2)C1=O
CLH [1]: < 7 µL/min/mg | Activity (L6): Non-Toxic | logD [2]: 0.3 | solubility kinetic [3]: > 100 µg/mL | IC50 (Androgen receptor): > 10 µM | solubility kinetic [4]: > 100 µg/mL | CLH [5]: < 7 µL/min/mg | Activity (Schistosoma mansoni): 42% | PPB (Albumin): 5.8%

CC1(C)NC(=O)N(c2cccnc2)C1=O
CLH [1]: < 7 µL/min/mg | Activity (L6): Non-Toxic | logD [2]: 0.2 | solubility kinetic [3]: > 100 µg/mL | IC50 (Androgen receptor): 9.6 µM | solubility kinetic [4]: > 100 µg/mL | CLH [5]: < 7 µL/min/mg | Activity (Schistosoma mansoni): 38% | PPB (Albumin): 6.6%

CC1(C)NC(=O)N(c2ccnc3ccccc23)C1=O
CLH [1]: < 7 µL/min/mg | Activity (L6): Non-Toxic | logD [2]: 1.2 | solubility kinetic [3]: > 100 µg/mL | IC50 (Androgen receptor): 1.3 µM | solubility kinetic [4]: > 100 µg/mL | CLH [5]: < 7 µL/min/mg | Activity (Schistosoma mansoni): 17% | PPB (Albumin): 16.9%

CN1C(=O)N(c2ccc(F)c(C(F)(F)F)c2)C(=O)C1(C)C
CLH [1]: 65 µL/min/mg | Activity (L6): Non-Toxic | logD [2]: 3.2 | solubility kinetic [3]: 50 µg/mL (≈ 164 µM) | IC50 (Androgen receptor): 1.3 µM | solubility kinetic [4]: 50 µg/mL (≈ 164 µM) | CLH [5]: 16 µL/min/mg | Tmax [8]: 1 h | Activity (Schistosoma mansoni): 93% | PPB (Albumin): 40.9%

CC1(C)NC(=O)N(c2cccc(C(F)(F)F)c2)C1=O
CLH [1]: < 7 µL/min/mg | Activity (L6): Non-Toxic | logD [2]: 2.5 | solubility kinetic [3]: > 100 µg/mL | IC50 (Androgen receptor): 6 µM | solubility kinetic [4]: > 100 µg/mL | CLH [5]: < 7 µL/min/mg | Activity (Schistosoma mansoni): 80% | PPB (Albumin): 49.3%

CC1(C)C(=O)N(c2ccc(F)c(C(F)(F)F)c2)C(=O)N1CCc1ccccc1
CLH [1]: 740 µL/min/mg | Activity (L6): Non-Toxic | logD [2]: 4.6 | solubility kinetic [3]: 25 µg/mL (≈ 63.4 µM) | IC50 (Androgen receptor): 2.4 µM | solubility kinetic [4]: 12.5 µg/mL (≈ 31.7 µM) | CLH [5]: > 870 µL/min/mg | Activity (Schistosoma mansoni): 54% | PPB (Albumin): 96.2%

CC1(C)NC(=O)N(c2ccc(F)c(C#N)c2)C1=O
CLH [1]: < 7 µL/min/mg | Activity (L6): Non-Toxic | logD [2]: 1.7 | solubility kinetic [3]: > 100 µg/mL | IC50 (Androgen receptor): 3.7 µM | solubility kinetic [4]: > 100 µg/mL | CLH [5]: < 7 µL/min/mg | Activity (Schistosoma mansoni): 10% | PPB (Albumin): 14.6%

— ChEMBL document CHEMBL4680100, “Revisiting the SAR of the Antischistosomal Aryl Hydantoin (Ro 13-3978)” (J Med Chem, 2016)
